For one compound, Activity results are on record in ChEMBL document CHEMBL4834471 (J Med Chem, 2021).

Activity calls are given as the source filed them. No cut-off for these calls is given here.

This assay relates to Mus musculus. The assay can be described thus: Antiinflammatory activity in zymosan-induced CD-1 mouse peritonitis model assessed as reduction in LTC4 level at 10 mg/kg, ip preincubated with compound for 30 mins followed by zymosan addition and measured after 30 mins by ELISA. The class given is functional, organism-based. The conditions noted are these: time 60.0 min. The gist of the method:
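Compound 10 mg/kg i.p. in zymosan-induced peritonitis; mice killed 30 min after zymosan injection; exudate LTC4 measured by ELISA; statistics by two-tailed unpaired t-test of log data.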
(In an ELISA, binding on a coated surface is turned into a signal by an enzyme label.)

Turning to `C/C(=C\CC/C(C)=C/CC[C@]1(C)CCc2c(C)c(O)c(C)c(C)c2O1)CCC=C(CO)CO`, the outcome was Active.
